In ChEMBL document CHEMBL3875168, “Synthesis and apoptosis inducing studies of triazole linked 3-benzylidene isatin derivatives” (Eur J Med Chem, 2016):
The source made the active and inactive calls. The calls are words filed in the database; no cut-off is given here.

How the values were obtained:
[1] = Cell cycle arrest in human DU145 cells assessed as accumulation at G2/M phase after 24 hrs by propidium iodide staining-based flow cytometry; assay type: functional; conditions: DU-145
Method in brief: (§1)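 Compound given to DU145 at 2.5 and 5.0 μM for 24 h alongside untreated cells. Cells harvested, PBS-washed, fixed in ice-cold 70% ethanol, then stained 30 min at 37 °C in the dark with propidium iodide (50 μg/mL) plus RNase A (20 μg/mL) in 0.1% Triton X-100. About 10000 events per sample read by flow cytometry; a representative of three independent experiments is shown.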

[2] = system: DU-145; assay: Induction of apoptosis in human DU145 cells assessed as early apoptotic cells at 2.5 uM after 24 hrs by Annexin V-FITC/propidium iodide staining based flow cytometry (reference value: 2.14%); assay type: functional
[3] = Cell cycle arrest in human DU145 cells assessed as accumulation at G2/M phase at 2.5 uM after 24 hrs by propidium iodide staining-based flow cytometry (reference value: 29.66%); assay type: functional; conditions: DU-145; method in brief: as §1
[4] = Cell cycle arrest in human DU145 cells assessed as accumulation at sub G1 phase at 2.5 uM after 24 hrs by propidium iodide staining-based flow cytometry (reference value: 0.65%); assay type: functional; conditions: DU-145; method in brief: as §1
[5] = system: DU-145; assay: Induction of morphological changes in human DU145 cells assessed as cell shrinkage at 1.25 to 5 uM after 48 hrs by acridine orange/ethidium bromide-dual staining based fluorescence microscopic method; assay type: functional
Method in brief: (§2)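 DU145 plated at 1×10^6 cells/mL, treated at several concentrations and kept 48 h at 37 °C in 5% CO2. Equal volumes of acridine orange and ethidium bromide (10 μg/mL) added, and cells imaged within 10 min by fluorescence microscopy (excitation 488 nm, emission 550 nm) at 200x.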

[6] = system: DU-145; assay: Induction of apoptosis in human DU145 cells assessed as early apoptotic cells at 5 uM after 24 hrs by Annexin V-FITC/propidium iodide staining based flow cytometry (reference value: 2.14%; assay type: functional
[7] = system: DU-145; assay: Induction of apoptosis in human DU145 cells assessed as late apoptotic cells at 5 uM after 24 hrs by Annexin V-FITC/propidium iodide staining based flow cytometry (reference value: 5.4%); assay type: functional
[8] = system: DU-145; assay: Induction of apoptosis in human DU145 cells assessed as decrease in Bcl2 level after 48 hrs by Western blot analysis; assay type: functional, cell-based
[9] = system: DU-145; assay: Induction of apoptosis in human DU145 cells assessed as necrotic cells at 2.5 uM after 24 hrs by Annexin V-FITC/propidium iodide staining based flow cytometry (reference value: 2.14%); assay type: functional
[10] = Cytotoxicity against human BT549 cells assessed as cell growth inhibition after 48 hrs by MTT assay; assay type: functional, cell-based; conditions: BT-549, 48 h
Method in brief: (§3)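 Cell lines (NCCS) grown in DMEM or RPMI with 10% FBS and antibiotic-antimycotic at 37 °C, 5% CO2, 90% humidity. Cells seeded at 3-5×10^3 per well, treated 48 h with serial dilutions in medium beside vehicle control. Medium replaced with MTT (0.5 mg/mL) for 4 h, absorbance read at 570 nm. IC50 taken from concentration-response curves; sunitinib served as reference.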

[11] = system: DU-145; assay: Induction of apoptosis in human DU145 cells assessed as necrotic cells at 5 uM after 24 hrs by Annexin V-FITC/propidium iodide staining based flow cytometry (reference value: 2.14%); assay type: functional
[12] = system: DU-145; assay: Induction of apoptosis in human DU145 cells assessed as late apoptotic cells at 2.5 uM after 24 hrs by Annexin V-FITC/propidium iodide staining based flow cytometry (reference value: 5.4%); assay type: functional
[13] = Cytotoxicity against human RWPE1 cells assessed as cell growth inhibition after 48 hrs by MTT assay; assay type: toxicity, cell-based, RWPE-1
[14] = system: DU-145; assay: Induction of apoptosis in human DU145 cells assessed as formation of pyknotic nuclei at 2.5 to 5 uM after 48 hrs by DAPI staining based fluorescence microscopic method; assay type: functional, cell-based
Method in brief: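 DU145 treated for 48 h, PBS-washed, permeabilized with 0.1% Tween 20 for 10 min and stained with 1 μM DAPI. Nuclear morphology of control and treated cells viewed by fluorescence microscopy (excitation 359 nm, emission 461 nm) at 200x.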

[15] = system: DU-145; assay: Induction of apoptosis in human DU145 cells assessed as increase in intracellular reactive oxygen species after 6 hrs by DCFDA dye based spectrofluorometer; assay type: functional, cell-based
[16] = system: DU-145; assay: Induction of mitochondrial membrane potential loss in human DU145 cells at 2.5 uM after 24 hrs by flow cytometry (reference value: 5.39%); assay type: functional
[17] = system: DU-145; assay: Induction of apoptosis in human DU145 cells assessed as early apoptotic cells at 1.25 uM after 24 hrs by Annexin V-FITC/propidium iodide staining based flow cytometry (reference value: 2.14%); assay type: functional
[18] = system: DU-145; assay: Induction of apoptosis in human DU145 cells assessed as increase in Bax level after 48 hrs by Western blot analysis; assay type: functional, cell-based
[19] = Cell cycle arrest in human DU145 cells assessed as accumulation at G0/G1 phase at 2.5 uM after 24 hrs by propidium iodide staining-based flow cytometry (reference value: 62.81%); assay type: functional; conditions: DU-145; method in brief: as §1
[20] = system: DU-145; assay: Induction of mitochondrial membrane potential loss in human DU145 cells at 5 uM after 24 hrs by flow cytometry (reference value: 5.39%); assay type: functional
[21] = system: DU-145; assay: Induction of apoptosis in human DU145 cells assessed as increase in necrotic cells after 24 hrs by Annexin V-FITC/propidium iodide staining based flow cytometry; assay type: functional, cell-based
[22] = Cell cycle arrest in human DU145 cells assessed as accumulation at G2/M phase at 5 uM after 24 hrs by propidium iodide staining-based flow cytometry (reference value: 29.66%); assay type: functional; conditions: DU-145; method in brief: as §1
[23] = Cytotoxicity against human A549 cells assessed as cell growth inhibition after 48 hrs by MTT assay; assay type: functional, cell-based; conditions: A549, 48 h; method in brief: as §3
[24] = Cytotoxicity against human DU145 cells assessed as cell growth inhibition after 48 hrs by MTT assay; assay type: functional, cell-based; conditions: DU-145, 48 h; method in brief: as §3
[25] = Cytotoxicity against human HeLa cells assessed as cell growth inhibition after 48 hrs by MTT assay; assay type: functional, cell-based; method in brief: as §3
[26] = system: DU-145; assay: Induction of morphological changes in human DU145 cells assessed as apoptotic body formation at 1.25 to 5 uM after 48 hrs by acridine orange/ethidium bromide-dual staining based fluorescence microscopic method; assay type: functional, cell-based; method in brief: as §2
[27] = Cytotoxicity against human PC3 cells assessed as cell growth inhibition after 48 hrs by MTT assay; assay type: functional, cell-based; conditions: PC-3, 48 h; method in brief: as §3
[28] = system: DU-145; assay: Induction of apoptosis in human DU145 cells assessed as late apoptotic cells at 1.25 uM after 24 hrs by Annexin V-FITC/propidium iodide staining based flow cytometry (reference value: 5.4%); assay type: functional
[29] = Cell cycle arrest in human DU145 cells assessed as accumulation at S phase at 2.5 uM after 24 hrs by propidium iodide staining-based flow cytometry (reference value: 10.3%); assay type: functional; conditions: DU-145; method in brief: as §1
[30] = system: DU-145; assay: Induction of mitochondrial membrane potential loss in human DU145 cells at 1.25 uM after 24 hrs by flow cytometry (reference value: 5.39%); assay type: functional
[31] = system: DU-145; assay: Induction of apoptosis in human DU145 cells assessed as increase in cytochrome c level after 48 hrs by Western blot analysis; assay type: functional, cell-based
[32] = system: DU-145; assay: Induction of apoptosis in human DU145 cells assessed as viable cells at 5 uM after 24 hrs by Annexin V-FITC/propidium iodide staining based flow cytometry (reference value: 90.32%); assay type: functional; conditions: DU-145, 24 h, read-out: Activity

For O=C1Nc2ccc(C(c3ccccc3)c3ccccc3)cc2/C1=C/c1cccc(OCc2cn(Cc3ccccc3)nn2)c1, the Activity [1] was “Dose-dependent effect”, the Activity [2] was 18.05% and the Activity [3] was 43.7%. The Activity [4] was 27.6%, the Activity [5] was “Active” and the Activity [6] was 13.64%. The Activity [7] was 25%, the Activity [8] was “Active” and the Activity [9] was 4.41%. It also gave an IC50 [10] of 15.8 µM, an Activity [11] of 15.46% and an Activity [12] of 13%. For the same compound, the IC50 at 48 h [13] was 21.4 µM, the Activity [14] was “Active” and the Activity [15] was “Dose-dependent effect”. For the same compound, the Activity [16] was 85.24%, the Activity [17] was 12.6% and the Activity [18] was “Active”. The Activity [19] was 14.8%, the Activity [20] was 99.7% and the Activity [21] was “Dose-dependent effect”. It also gave an Activity [22] of 48%, an IC50 [23] of 14.7 µM and an IC50 [24] of 3.7 µM. For the same compound, the IC50 [25] was 4.28 µM, the Activity [26] was “Active” and the IC50 [27] was 17.2 µM. For the same compound, the Activity [28] was 9.11%, the Activity [29] was 12.7% and the Activity [30] was 64.28%. For the same compound, the Activity [31] was “Active” and the viability at 5 µM [32] was 45.9%.
